Assay results reported in ChEMBL document CHEMBL4602658, “Stilbenes with Potent Protein Tyrosine Phosphatase-1B Inhibitory Activity from the Roots of Polygonum multiflorum” (J Nat Prod, 2020).
The source made the active and inactive calls. No cut-off for these calls is given here.

Assays:
[1] = biological target: T1, Tyrosine-protein phosphatase non-receptor type 1 (Homo sapiens, UniProt P18031); assay: Inhibition of PTP1B (unknown origin) assessed as decrease in p-nitrophenolate formation using pNPP as substrate incubated for 15 mins by spectrophotometric method
T1 sequence (P18031 whole entry): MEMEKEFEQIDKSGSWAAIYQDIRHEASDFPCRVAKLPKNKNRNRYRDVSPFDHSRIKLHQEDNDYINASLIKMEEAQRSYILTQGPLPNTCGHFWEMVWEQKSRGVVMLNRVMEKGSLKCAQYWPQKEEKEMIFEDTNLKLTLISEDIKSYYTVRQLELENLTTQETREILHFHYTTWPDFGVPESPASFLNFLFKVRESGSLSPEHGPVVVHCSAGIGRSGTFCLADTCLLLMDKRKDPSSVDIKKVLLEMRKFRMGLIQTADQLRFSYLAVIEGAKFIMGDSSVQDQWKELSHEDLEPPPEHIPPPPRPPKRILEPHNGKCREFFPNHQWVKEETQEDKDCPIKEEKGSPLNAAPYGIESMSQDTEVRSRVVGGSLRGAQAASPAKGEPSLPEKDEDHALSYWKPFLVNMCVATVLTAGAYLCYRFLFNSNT

[2] = Antioxidant activity assessed as DPPH radical scavenging activity; format: functional
[3] = biological target: T1, Tyrosine-protein phosphatase non-receptor type 1; assay: Inhibition of PTP1B (unknown origin) assessed as decrease in p-nitrophenolate formation using pNPP as substrate by Dixon plot analysis
Outline: (§1)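 Kinetic analysis of human recombinant PTP1B with p-NPP substrate, run at several inhibitor levels. Ki was obtained from Dixon plots, and the inhibition mode from Lineweaver–Burk plots.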

[4] = biological target: T2, Tyrosine-protein phosphatase non-receptor type 1 (Homo sapiens) (UniProt P18031); assay: Noncompetitive inhibition of PTP1B (unknown origin) assessed as decrease in p-nitrophenolate formation using pNPP as substrate by Lineweaver-Burk plot analysis; outline: as §1
T2 sequence (whole entry): T1 sequence (P18031 whole entry)

Row | Compound | IC50 [1] [µM] | further results
1 | OC[C@H]1O[C@@H](OC[C@H]2O[C@@H](Oc3c(O)cc(O)cc3/C=C/c3ccc(O)cc3)[C@H](O)[C@@H](O)[C@@H]2O)[C@H](O)[C@@H](O)[C@@H]1O | > 50 | –
2 | COc1cc(/C=C/C(=O)O[C@@H]2[C@@H](O)[C@H](Oc3c(O)cc(O)cc3/C=C/c3ccc(O)cc3)O[C@H](CO)[C@H]2O)ccc1O | 27.4 | –
3 | OC[C@H]1O[C@@H](Oc2c(O)cc(O)cc2/C=C/c2ccc(O)cc2)[C@H](O)[C@@H](O)[C@@H]1O | > 50 | IC50 [2]: 40000 µM
4 | Oc1ccc(/C=C/c2cc(O)cc(O)c2O[C@@H]2OC[C@@H](O)[C@H](O)[C@H]2O)cc1 | > 50 | –
5 | Oc1ccc(/C=C/c2cc(O)cc(O)c2)cc1 [RESVERATROL] | > 50 | –
6 | C[C@@H]1O[C@@H](Oc2c(O)cc(O)cc2/C=C/c2ccc(O)cc2)[C@H](O)[C@H](O)[C@H]1O | > 50 | –
7 | Oc1ccc([C@@H]2Oc3ccc(/C=C/c4cc(O)cc(O)c4O)cc3[C@H]2c2cc(O)cc(O)c2O)cc1 | 1.9 | Ki [3]: 0.92 µM; inhibition [4]: Active
8 | CC(=O)O[C@@H]1[C@@H](O)[C@H](Oc2c(O)cc(O)cc2/C=C/c2ccc(O)cc2)O[C@H](CO)[C@H]1O | 37.6 | –
9 | O=COC[C@H]1O[C@@H](Oc2c(O)cc(O)cc2/C=C/c2ccc(O)cc2)[C@H](O)[C@@H](O)[C@@H]1O | > 50 | –
10 | CC(=O)OC[C@H]1O[C@@H](Oc2c(O)cc(O)cc2/C=C/c2ccc(O)cc2)[C@H](O)[C@@H](O)[C@@H]1O | > 50 | –
11 | COc1cc([C@@H]2CC(=O)Oc3cc(O)c(O[C@@H]4O[C@H](CO)[C@@H](O)[C@H](O)[C@H]4O)c(/C=C/c4ccc(O)cc4)c32)ccc1O | > 50 | –
12 | COc1cc(/C=C/C(=O)O[C@H]2[C@H](Oc3c(O)cc(O)cc3/C=C/c3ccc(O)cc3)O[C@H](CO)[C@@H](O)[C@@H]2O)ccc1O | > 50 | –
13 | O=C(O)c1cc(O)cc(O)c1C(=O)Cc1ccc(O)cc1 | > 50 | –
14 | O=C(O[C@H]1[C@H](Oc2c(O)cc(O)cc2/C=C/c2ccc(O)cc2)O[C@H](CO)[C@@H](O)[C@@H]1O)c1cc(O)c(O)c(O)c1 | > 50 | –
15 | OC[C@H]1O[C@@H](Oc2c(O)cc(O)cc2[C@H]2c3c(cc(O)c(O[C@@H]4O[C@H](CO)[C@@H](O)[C@H](O)[C@H]4O)c3/C=C/c3ccc(O)cc3)O[C@@H]2c2ccc(O)cc2)[C@H](O)[C@@H](O)[C@@H]1O | > 50 | –
16 | OC[C@H]1O[C@@H](Oc2c(O)cc(O)cc2/C=C/c2ccc3c(c2)[C@H](c2cc(O)cc(O)c2O[C@@H]2O[C@H](CO)[C@@H](O)[C@H](O)[C@H]2O)[C@@H](c2ccc(O)cc2)O3)[C@H](O)[C@@H](O)[C@@H]1O | 32.2 | –
17 | Oc1ccc([C@H]2Oc3ccc(/C=C/c4cc(O)cc(O)c4O)cc3[C@@H]2c2cc(O)cc(O)c2O)cc1 | 2.1 | Ki [3]: 1.02 µM; inhibition [4]: Active
18 | Oc1ccc(/C=C/c2cc(O)cc(O)c2O)cc1 | 12.1 | IC50 [2]: 400 µM
19 | OC[C@H]1O[C@@H](Oc2c(O)cc(O)cc2/C=C/c2ccc3c(c2)[C@@H](c2cc(O)cc(O)c2O[C@@H]2O[C@H](CO)[C@@H](O)[C@H](O)[C@H]2O)[C@H](c2ccc(O)cc2)O3)[C@H](O)[C@@H](O)[C@@H]1O | 34.9 | –
